T cruzi intra = inhibitors of intracellular Trypanosoma cruzi, primary screen, cell-based, plate reader, single point, set 2 | intracellular Trypanosoma cruzi in host cells | activity score (inhibition), % at 5.01 µM | 22,000 compounds, 4.9% hits | AID 651903, 2012; in the data active = activity score above about 55%;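 note: parasites and compound incubated about four days before reading; 0% = median of neutral control wells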
INS-1E rescue = protection of INS-1E cells from cytokine death, primary screen, ATP luminescence, single point; AID 488910, 2010; protection from cytokine-induced ATP loss, % at 10 µM; 20,000 compounds, 0.1% hits; INS-1E cytokine-induced death, 48 h; normalised: neutral wells 0, positive control 100;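 active = mean replicate protection from cytokine-induced ATP loss at least 50% and at least 75% of replicates each reaching 50%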
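Test system: INS-1E rat cells | Quantity: 8000 cells per well | Medium: Phenol-red-free RPMI with 5% fetal bovine serum | Reagent: Cytokine cocktail of IFN-γ, TNF-α and IL-1β | Doses: One compound concentration, pin transfer | Timing: 48 h co-treatment, 10 min post-lysis read | Technique: Luminescent ATP assay (CellTiter-Glo)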
YB-1 expression = inhibitors of YB-1 gene expression, primary screen, cell-based, fluorescence; delta delta Cp (YB-1 minus CDIP) (test concentration not listed); 30,000 compounds, 0.37% hits; U2OS, qRT-PCR YB-1 vs CDIP delta delta Cp, 16 h; hits give high values; zero = DMSO, each unit about twofold;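 active = delta delta Cp rounded down to an integer at or above 3, about 3 SD of DMSO wells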;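 note: higher means less YB-1 transcript or more CDIP transcript relative to DMSO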
Starred values were filed as active, the others as inactive; ? = inconclusive; · = no result shown. Many of the other results were omitted from the sample, so hits are more common in it than they were.

SMILES	T cruzi intra	INS-1E rescue	YB-1 expression
C[C@H](CO)N1C[C@H](C)[C@H](CN(C)Cc2ccc(Oc3ccccc3)cc2)Oc2c(NC(=O)C3CCOCC3)cccc2C1=O	7	-9	0.53
O=C(NO)c1cccc(C(=O)N/N=C/c2ccc(Br)cc2)c1	4	-10	-0.058
C[C@H](CO)N1C[C@H](C)[C@H](CN(C)Cc2ccc(Oc3ccccc3)cc2)Oc2c(NC(=O)Nc3ccc(F)cc3)cccc2C1=O	-13	-9	-0.48
C[C@H]1CN([C@@H](C)CO)C(=O)Cc2cc(NC(=O)c3ccncc3)ccc2O[C@H]1CN(C)Cc1ccc(C(=O)Nc2ccccc2N)cc1	34	1	-0.82
C[C@H](CO)N1C[C@H](C)[C@H](CN(C)CC2CC2)Oc2c(cccc2N(C)C)C1=O	11	-3	0.16
C[C@@H]1CCCCO[C@@H](CN(C)Cc2ccc(C(F)(F)F)cc2)[C@@H](C)CN([C@H](C)CO)C(=O)c2cc(NC(=O)c3ccncc3)ccc2O1	9	-10	0.21
C[C@H](CO)N1C[C@H](C)[C@H](CN(C)Cc2ccc(C(F)(F)F)cc2)Oc2ccc(NS(=O)(=O)c3cccs3)cc2C1=O	58*	-14	-0.28
C[C@@H]1CN([C@@H](C)CO)C(=O)c2cccc(N(C)C)c2O[C@H]1CN(C)Cc1ccccc1	22	-1	14*
C[C@H](CO)N1C[C@H](C)[C@H](CN(C)Cc2ccncc2)Oc2c(NC(=O)Nc3ccc(C(F)(F)F)cc3)cccc2C1=O	-24	-11	0.35
COc1ccc(S(=O)(=O)Nc2ccc3c(c2)CC(=O)N([C@H](C)CO)C[C@H](C)[C@H](CN(C)Cc2ccc(Cl)c(Cl)c2)O3)cc1	40	0	0.023
C[C@@H]1CCCCO[C@@H](CN(C)Cc2ccc3c(c2)OCO3)[C@@H](C)CN([C@H](C)CO)C(=O)c2cc(NC(=O)Nc3ccc(C(F)(F)F)cc3)ccc2O1	65*	-16	0.066
C[C@@H]1CN([C@H](C)CO)C(=O)c2cc(NS(=O)(=O)c3ccc(Cl)cc3)ccc2O[C@@H]1CN(C)Cc1ccc(-c2ccccc2)cc1	24	-31	-0.14
Cc1ccc(S(=O)(=O)N(C)C[C@H]2Oc3c(NC(=O)c4nc5ccccc5s4)cccc3C(=O)N([C@@H](C)CO)C[C@H]2C)cc1	16	-17	-0.65
C[C@@H]1CN([C@H](C)CO)C(=O)c2cc(NC(=O)Cn3cnnn3)ccc2O[C@@H]1CN(C)C(=O)Nc1ccc(F)cc1	-5	7	-0.11
C[C@@H]1CN([C@H](C)CO)C(=O)Cc2cc(NC(=O)Cc3ccccc3)ccc2O[C@H]1CN(C)Cc1ccc(C(=O)Nc2ccccc2N)cc1	30	-20	-0.21
COc1ccc(NC(=O)N(C)C[C@@H]2Oc3c(NC(=O)c4ccncc4)cccc3C(=O)N([C@@H](C)CO)C[C@H]2C)cc1	-21	-3	-0.078
C[C@@H]1CN([C@@H](C)CO)C(=O)Cc2cc(NC(=O)Nc3ccc(C(F)(F)F)cc3)ccc2O[C@@H]1CN(C)Cc1ccccc1	58*	-33	-0.1
Cc1cc(C(=O)Nc2cccc3c2O[C@@H](CN(C)Cc2ccc(Oc4ccccc4)cc2)[C@H](C)CN([C@@H](C)CO)C3=O)n(C)n1	41	-30	-0.052
C[C@H](CO)N1C[C@H](C)[C@H](CN(C)C)Oc2ncc(-c3cccc(C(F)(F)F)c3)cc2C1=O	81*	·	-0.41
C[C@@H]1CN([C@H](C)CO)C(=O)c2cc(NC(=O)CCN3CCOCC3)ccc2O[C@@H]1CN(C)Cc1ccc(-c2ccccc2)cc1	-6	-5	0.6
C[C@@H]1CN([C@H](C)CO)C(=O)Cc2cc(NS(=O)(=O)c3ccccc3)ccc2O[C@@H]1CN(C)S(=O)(=O)c1ccc(Cl)cc1	68*	0	-0.01
COc1cc(/C=N/NC(=O)c2ccccn2)ccc1O	-7	6	-0.59
C[C@H](CO)N1C[C@H](C)[C@H](CN(C)C(=O)Nc2ccc3c(c2)OCO3)Oc2ncc(C#Cc3ccccc3)cc2C1=O	69*	·	-0.16
Cc1ccc(S(=O)(=O)Nc2cccc3c2O[C@@H](CN(C)Cc2ccc4c(c2)OCO4)[C@@H](C)CN([C@H](C)CO)C3=O)cc1	-11	-8	-0.35
C[C@H]1CN([C@@H](C)CO)C(=O)c2cccc(NC(=O)c3ccncc3)c2O[C@H]1CN(C)C(=O)NC1CCCCC1	71*	1	0.38
SMILES	T cruzi intra	INS-1E rescue	YB-1 expression
C[C@@H]1CCCCO[C@@H](CN(C)Cc2ccc(Cl)c(Cl)c2)[C@@H](C)CN([C@H](C)CO)C(=O)c2cc(NC(=O)Nc3ccc(C(F)(F)F)cc3)ccc2O1	76*	-18	-0.26
C[C@H](CO)N1C[C@H](C)[C@H](CN(C)S(=O)(=O)c2ccc(Cl)cc2)Oc2c(NC(=O)c3ccc(-c4nccs4)cc3)cccc2C1=O	63*	-37	-0.4
CNC(=S)N1N=C2c3ccccc3CCC2C1c1ccc(OC)cc1 (centres undefined)	·	·	-0.087
C[C@@H]1CN([C@@H](C)CO)C(=O)c2cc(NC(=O)Nc3ccc4c(c3)OCO4)ccc2O[C@@H]1CN(C)Cc1ccc(C(F)(F)F)cc1	68*	·	-0.007
Cc1ccccc1/C=N/NC(=O)CCCCC(=O)NO	2	67*	0.21
C[C@@H]1CN([C@H](C)CO)C(=O)c2cccc(NC(=O)CCCCCC(=O)Nc3ccccc3N)c2O[C@@H]1CN(C)S(=O)(=O)c1ccc(Cl)cc1	?	1	0.24
Cc1ccc(S(=O)(=O)N(C)C[C@@H]2Oc3ccc(NC(=O)Nc4ccc(C(F)(F)F)cc4)cc3C(=O)N([C@H](C)CO)C[C@@H]2C)cc1	26	-58	0.23
CCOC(=O)c1sc(SC)c2c1CC(c1ccc(OC)cc1)CC2=O (centres undefined)	·	·	-0.38
COc1ccc(N=C(C)c2c(C(F)(F)F)[nH]n(-c3nc4ccccc4s3)c2=O)cc1OC	·	·	0.27
C[C@H]1CN([C@@H](C)CO)C(=O)Cc2cc(NC(=O)Nc3ccccc3)ccc2O[C@@H]1CN(C)Cc1ccc(C(F)(F)F)cc1	27	-24	-0.00063
C[C@@H]1CN([C@@H](C)CO)C(=O)c2cccc(NC(=O)C3CC3)c2O[C@H]1CN(C)Cc1ccc(C(=O)Nc2ccccc2N)cc1	38	-10	-0.11
C[C@@H]1CN([C@H](C)CO)C(=O)c2cccc(NC(=O)Nc3ccc(F)cc3)c2O[C@H]1CN(C)Cc1ccc(-c2ccccc2)cc1	-13	0	-0.8
C[C@H](CO)N1C[C@H](C)[C@@H](CN(C)CC2CCCCC2)Oc2c(NC(=O)c3ccc(-c4nccs4)cc3)cccc2C1=O	45	-37	-0.23
C[C@@H]1CN([C@H](C)CO)C(=O)c2cccc(NC(=O)Nc3ccccc3)c2O[C@H]1CN(C)Cc1ccc(Oc2ccccc2)cc1	34	-20	-0.4

Screening results deposited in PubChem by Broad Institute.
